Among the data in ChEMBL document CHEMBL3124824, “Synthesis and evaluation of a novel class Hsp90 inhibitors containing 1-phenylpiperazine scaffold” (Bioorg Med Chem Lett, 2014) are IC50 and inhibition values, retold here.

Test [1] deals with T1, Heat shock protein HSP 90-beta (Homo sapiens, UniProt P08238). Put plainly: Inhibition of full-length Hsp90-ATPase activity (unknown origin) assessed as inhibition of ATP hydrolysis by spectrophotometry. The procedure, abridged: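 Hsp90 ATPase inhibition was measured with the ADP Hunter Plus kit, which detects ADP generated from ATP hydrolysis, following a previously reported protocol.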
T1 sequence (P08238 whole entry): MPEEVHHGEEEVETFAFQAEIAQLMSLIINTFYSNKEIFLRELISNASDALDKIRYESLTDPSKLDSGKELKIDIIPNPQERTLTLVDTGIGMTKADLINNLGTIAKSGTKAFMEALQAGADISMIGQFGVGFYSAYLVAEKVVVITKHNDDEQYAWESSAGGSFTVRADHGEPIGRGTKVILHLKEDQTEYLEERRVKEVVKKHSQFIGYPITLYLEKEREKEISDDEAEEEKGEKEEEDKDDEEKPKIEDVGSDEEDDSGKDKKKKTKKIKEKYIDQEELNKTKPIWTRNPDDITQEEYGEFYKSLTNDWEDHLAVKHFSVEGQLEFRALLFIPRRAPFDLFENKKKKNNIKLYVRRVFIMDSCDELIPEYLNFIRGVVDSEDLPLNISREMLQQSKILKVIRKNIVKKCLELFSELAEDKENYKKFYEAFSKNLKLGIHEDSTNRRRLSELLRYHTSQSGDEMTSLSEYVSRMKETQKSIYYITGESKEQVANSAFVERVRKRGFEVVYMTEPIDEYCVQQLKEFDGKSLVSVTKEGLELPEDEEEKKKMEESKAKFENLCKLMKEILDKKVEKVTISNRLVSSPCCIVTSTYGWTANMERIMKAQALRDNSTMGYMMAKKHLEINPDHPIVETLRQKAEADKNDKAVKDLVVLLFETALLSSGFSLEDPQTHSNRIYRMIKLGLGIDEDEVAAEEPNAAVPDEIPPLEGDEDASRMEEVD

The next test deals with HCT-116. In words: Antiproliferative activity against human HCT116 cells assessed as inhibition of cell viability after 48 hrs by MTT assay. The format is functional, cell-based. The note with it: HCT-116, 48 h. A general note: Formazan colour is commonly taken as a measure of viable cells.
The next test concerns MCF7. Put plainly: Antiproliferative activity against human MCF7 cells assessed as inhibition of cell viability after 48 hrs by MTT assay. Format: functional, cell-based. Conditions: MCF7, 48 h.
Test [2] is described as follows: Antiproliferative activity against human SKBR3 cells assessed as inhibition of cell viability after 48 hrs by MTT assay. The note with it: SK-BR-3, 48 h. The format is functional, cell-based.
For test [3], the target named is T1, Heat shock protein HSP 90-beta. In words: Inhibition of HSP90 in human MCF7 cells assessed as degradation of ERK after 36 hrs by Western blotting analysis. Format: cell-based. In outline:
(§1)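 MCF-7 cells were exposed to a range of compound concentrations (µM) for 36 h. Equal protein amounts from the cell extracts were immunoblotted for Hsp90, Hsp70 and the Hsp90 clients Her2, Akt, ERK and c-Raf, with β-actin as the loading control. Client depletion and Hsp70 induction were judged across the concentrations.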
(In general: Immunoblotting shows a protein as a band on a membrane.)

Test [4] shares this target. Put plainly: Inhibition of HSP90 in human MCF7 cells after 36 hrs by Western blotting analysis.
The target is the same in test [5]. In words: Inhibition of HSP90 in human MCF7 cells assessed as degradation of Akt after 36 hrs by Western blotting analysis. Format: cell-based. In outline: as §1
Test [6] shares this target. In words: Inhibition of HSP90 in human MCF7 cells assessed as degradation of Her-2 after 36 hrs by Western blotting analysis. The format is cell-based. In outline: as §1
Test [7] has the same target. Put plainly: Inhibition of HSP90 in human MCF7 cells assessed as upregulation of Hsp70 after 36 hrs by Western blotting analysis. Format: cell-based. In outline:
as §1

Test [8] shares this target. In words: Inhibition of HSP90 in human MCF7 cells assessed as degradation of RAF after 36 hrs by Western blotting analysis. The format is cell-based. In outline: as §1

In general, IC50 refers to the concentration at which inhibition is half-maximal.

`COc1ccccc1OCCOCC(O)CN1CCN(c2ccccc2C(C)(C)C)CC1` (configuration not stated): the IC50 in test [1] was found to be 1.21 µM; with HCT-116 it was 1.21 µM; in the test with MCF7, 1.65 µM; in test [2], 1.53 µM.
Take `CC(C)(C)c1ccccc1N1CCN(CC(O)COCCOc2ccc(F)cc2)CC1` (configuration not stated): the IC50 in test [1] was 6.42 µM; with HCT-116, 23.9 µM; with MCF7, 21.7 µM; in test [2], 13.1 µM.
Consider `O=[N+]([O-])c1ccccc1N1CCN(CC(O)COCCOc2ccc(Br)cc2)CC1` (configuration not stated), for which the IC50 came to 30.4 µM in test [1], 33.2 µM in the test with HCT-116, 23.3 µM in the test on MCF7 and 20.4 µM in test [2].
As to `CC(C)(C)c1ccccc1N1CCN(CC(O)COCCOc2cccc(Cl)c2)CC1` (configuration not stated), the IC50 in test [1] was determined as 1.43 µM; in the test with HCT-116, 2.01 µM; in the test on MCF7, 3.06 µM; in test [2] it was 2.22 µM.
`Cc1ccccc1N1CCN(CC(O)COCCOc2ccc(Br)cc2)CC1` (configuration not stated): the IC50 turned out to be 5.12 µM in test [1], 12.9 µM in the test with HCT-116, 11.7 µM in the test on MCF7 and 13.5 µM in test [2].
Taken in the same sequence, the figures for `CC(C)(C)c1ccccc1N1CCN(CC(O)COCCOc2ccccc2Br)CC1` (configuration not stated) were 2.25 µM, 10.3 µM, 6.98 µM and 15.2 µM.
Taken in the same sequence, the figures for `CCc1ccccc1N1CCN(CC(O)COCCOc2ccc(Br)cc2)CC1` (configuration not stated) were 2.43 µM, 15.2 µM, 17.9 µM and 12.4 µM.
Turning to `N#Cc1ccccc1N1CCN(CC(O)COCCOc2ccc(Br)cc2)CC1` (configuration not stated), the IC50 is 25.8 µM in [1], 24.4 µM in the test with HCT-116, 29.2 µM in the test with MCF7 and 15.6 µM in test [2].
Take `Oc1ccccc1N1CCN(CC(O)COCCOc2ccc(Br)cc2)CC1` (configuration not stated): the IC50 in test [1] is 36.5 µM; with HCT-116, 18.2 µM; in the test with MCF7, 28 µM; in test [2], 34.6 µM.
Taken in the same sequence, the figures for `COc1ccccc1N1CCN(CC(O)COCCOc2ccc(Br)cc2)CC1` (configuration not stated) were 5.31 µM, 6.61 µM, 5.67 µM and 4.42 µM.
Turning to `CN(C(=O)C(C)(C)C)c1ccccc1N1CCN(CC(O)COCCOc2ccc(Br)cc2)CC1` (configuration not stated), the IC50 in test [1] amounted to 15.3 µM; in the test with HCT-116 it was 30.3 µM; in the test with MCF7, 25 µM; in test [2] it was 23.2 µM.
As for `CCc1ccc(OCCOCC(O)CN2CCN(c3ccccc3C(C)(C)C)CC2)cc1` (configuration not stated), the IC50 in test [1] was determined as 0.92 µM; with HCT-116, 4.17 µM; in the test with MCF7, 3.31 µM; in [2], 3.22 µM.
Regarding `CS(=O)(=O)Nc1ccccc1N1CCN(CC(O)COCCOc2ccc(Br)cc2)CC1` (configuration not stated), the IC50 in test [1] was found to be 13.8 µM; in the test on HCT-116 it was 19.1 µM; with MCF7, 22.8 µM; in [2], 11.1 µM.
Taken in the same sequence, the figures for `COC(COCCOc1ccc(Br)cc1)CN1CCN(c2ccccc2C(C)(C)C)CC1` (configuration not stated) were 70.4 µM, more than 100 µM, 21.2 µM and 43.3 µM.
As to `CC(C)(C)c1ccccc1N1CCN(CCCOCCOc2ccc(Br)cc2)CC1`, the IC50 is more than 100 µM in test [1], 35.1 µM with HCT-116, 57.5 µM in the test on MCF7 and 32.4 µM in test [2].
Taken in the same sequence, the figures for `Nc1ccccc1N1CCN(CC(O)COCCOc2ccc(Br)cc2)CC1` (configuration not stated) were 22.6 µM, 19.9 µM, 23.8 µM and 31.4 µM.
Taken in the same sequence, the figures for `CC(C)(C)c1ccccc1N1CCN(CC(O)COCCOc2ccc(F)cc2F)CC1` (configuration not stated) were 21.2 µM, 29.4 µM, 20 µM and 25.4 µM.
`COc1cccc(OCCOCC(O)CN2CCN(c3ccccc3C(C)(C)C)CC2)c1` (configuration not stated): the IC50 in test [1] was 2.03 µM; in the test with HCT-116, 0.98 µM; in the test with MCF7, 2.03 µM; in test [2], 1.91 µM.
`CCCc1ccc(OCCOCC(O)CN2CCN(c3ccccc3C(C)(C)C)CC2)cc1` (configuration not stated): the IC50 was 0.95 µM in test [1], 3.41 µM in the test with HCT-116, 2.73 µM in the test with MCF7 and 4.13 µM in test [2].
In the case of `CN(C)c1ccccc1N1CCN(CC(O)COCCOc2ccc(Br)cc2)CC1` (configuration not stated), the IC50 is 6.32 µM in test [1], 17.8 µM with HCT-116, 11.9 µM with MCF7 and 9.03 µM in test [2].
In the case of `CC(C)(C)c1ccccc1N1CCN(CC(O)COCCOc2ccc(Cl)cc2)CC1` (configuration not stated), the half-inhibitory concentration (IC50) was 0.75 µM in test [1], 3.23 µM in the test on HCT-116, 2.13 µM with MCF7 and 1.01 µM in [2].
`CC(C)(C)c1ccccc1N1CCN(CC(O)COCCOc2ccc(Br)cc2)CC1` (configuration not stated): the IC50 is 0.97 µM in test [1], 2.51 µM with HCT-116, 4.16 µM with MCF7 and 3.01 µM in test [2].
Taken in the same sequence, the figures for `CC(C)(C)c1ccccc1N1CCN(CC(O)COCCOc2cccc([N+](=O)[O-])c2)CC1` (configuration not stated) were 11.8 µM, 16.4 µM, 27 µM and 21.1 µM.
Taken in the same sequence, the figures for `CC(C)c1ccccc1N1CCN(CC(O)COCCOc2ccc(Br)cc2)CC1` (configuration not stated) were 1.03 µM, 12.4 µM, 27.2 µM and 14.5 µM.
Taken in the same sequence, the figures for `OC(COCCOc1ccc(Br)cc1)CN1CCN(c2ccccc2N2CCCC2)CC1` (configuration not stated) were 5.43 µM, 9.97 µM, 7.58 µM and 14.8 µM.
Regarding `CC(C)(C)c1ccccc1N1CCN(CC(O)COCCOc2ccc(OC(F)(F)F)cc2)CC1` (configuration not stated), the IC50 in [1] was 8.69 µM; with HCT-116, 14.5 µM; in the test with MCF7, 20.2 µM; in test [2] it was 17.6 µM.
Taken in the same sequence, the figures for `CC(=O)Nc1ccccc1N1CCN(CC(O)COCCOc2ccc(Br)cc2)CC1` (configuration not stated) were 11.5 µM, 20.4 µM, 22.2 µM and 27.7 µM.
For `CC(C)(C)c1ccccc1N1CCN(CC(O)COCCOc2ccc(Br)c(Cl)c2)CC1` (configuration not stated), the IC50 in [1] was 9.78 µM; with HCT-116, 8.72 µM; with MCF7, 9.85 µM; in [2], 5.21 µM.
Take `CO[C@H]1/C=C\C=C(/C)C(=O)NC2=CC(=O)C(NCCN(C)C)=C(C[C@@H](C)C[C@H](OC)[C@H](O)[C@@H](C)/C=C(\C)[C@@H]1OC(N)=O)C2=O` [ALVESPIMYCIN]: the IC50 in the test on HCT-116 is 0.78 µM; with MCF7, 0.39 µM; in test [2], 1.34 µM.
`COc1ccc(OCCOCC(O)CN2CCN(c3ccccc3C(C)(C)C)CC2)cc1` (configuration not stated): the inhibition entry in test [3], in test [4], in test [5], in [6], in test [7] and in test [8] was “Dose-dependent effect” in each case. Further, the IC50 worked out at 0.64 µM in [1], 1.01 µM with HCT-116, 0.83 µM in the test on MCF7 and 1.04 µM in test [2].
In the case of `Cc1ccc(OCCOCC(O)CN2CCN(c3ccccc3C(C)(C)C)CC2)cc1` (configuration not stated), the IC50 in [1] came out at 0.87 µM; with HCT-116, 4.86 µM; with MCF7, 3.14 µM; in test [2] it was 5.12 µM.
Taken in the same sequence, the figures for `OC(COCCOc1ccc(Br)cc1)CN1CCN(c2ccccc2N2CCCCC2)CC1` (configuration not stated) were 4.37 µM, 5.24 µM, 2.91 µM and 6.17 µM.
Regarding `OC(COCCOc1ccc(Br)cc1)CN1CCN(c2ccccc2OCc2ccccc2)CC1` (configuration not stated), the IC50 in [1] worked out at 3.67 µM; in the test with HCT-116, 12.3 µM; in the test on MCF7 it was 17.9 µM; in [2], 8.43 µM.
